Laboratory results taken from ChEMBL document CHEMBL1148007, “Synthesis of new S-derivatives of clubbed triazolyl thiazole as anti-Mycobacterium tuberculosis agents” (Bioorg Med Chem, 2007).

Key:
Staphylococcus aureus = test: Antibacterial activity against Staphylococcus aureus at 50 to 100 uM after 24 hrs by well diffusion method; format: functional
Procedure, shortened: (§1)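 Nutrient agar plates with 10 mm wells cut by cork borer; 24-h subcultured bacteria swabbed on. Compounds dissolved in chloroform, 50 to 100 μM added to wells, gentamycin as standard. Incubated 24 h at 24–28 °C; inhibition zone diameter measured and converted to percent inhibition.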

[1] = tested on: Mycobacterium tuberculosis; test: Antitubercular activity against Mycobacterium tuberculosis H37Rv at 6.25 ug/mL by MABA assay; format: functional; conditions: read-out: GI
Procedure, shortened: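 Primary screen against M. tuberculosis H37Rv (ATCC 27294) in BACTEC 12B medium by broth microdilution Microplate Alamar Blue Assay; fluorescent compounds run instead in BACTEC 460 radiometric system. Compounds above 95% inhibition counted active.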

[2] = Cytotoxicity against Vero-C1008 cells at 6.25 to 50 ug/mL by neutral red uptake assay; format: cell-based; conditions: chlorocebus sabaeus
Procedure, shortened: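 Vero-C-1008 cells exposed to 6.25 to 50 μg/mL compound; viability read by neutral red uptake.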

Escherichia coli = test: Antibacterial activity against Escherichia coli at 50 to 100 uM after 24 hrs by well diffusion method; format: functional; procedure, shortened: as §1
Pseudomonas aeruginosa = test: Antibacterial activity against Pseudomonas aeruginosa at 50 to 100 uM after 24 hrs by well diffusion method; format: functional; procedure, shortened: as §1
Salmonella typhi = test: Antibacterial activity against Salmonella typhi at 50 to 100 uM after 24 hrs by well diffusion method; format: functional, Salmonella enterica subsp. enterica serovar Typhi; parameters: unit not given here; procedure, shortened: as §1
[3] = tested on: Mycobacterium tuberculosis; test: Antitubercular activity against Mycobacterium tuberculosis H37Rv by MABA assay; format: functional
Procedure, shortened: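 Actives re-tested at lower concentrations against H37Rv (ATCC 27294) in BACTEC 12B medium by Microplate Alamar Blue Assay. MIC taken as lowest concentration giving […] fluorescence reduction versus controls; rifampin reference.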

Row | SMILES | inhibition zone (Staphylococcus aureus) | inhibition of growth at 6.25 µg/mL [1] | Activity [2] | inhibition zone (Escherichia coli) | inhibition zone (Pseudomonas aeruginosa) | Inhibition (Salmonella typhi) | MIC [3]
1 | CC(=O)Nc1nc(Cc2nnc(SCC(=O)NN)n2NC(=O)c2ccc(Cl)cc2)cs1 | 16 mm | 96% | Non-toxic | 12 mm | 16 mm | 14 | 6.25 µM
2 | N#CCSc1nnc(Cc2csc(NC(=O)c3ccccc3)n2)n1NC(=O)c1cccc([N+](=O)[O-])c1 | 28 mm | 96% | Non-toxic | 22 mm | 24 mm | 17 | < 6.25 µg/mL
3 | NNC(=O)CSc1nnc(Cc2csc(NC(=O)CCl)n2)n1NC(=O)c1cccc([N+](=O)[O-])c1 | 29 mm | 96% | Non-toxic | 19 mm | 20 mm | 18 | 6.25 µM
4 | O=C(Nc1nc(Cc2nnc(S)n2NC(=O)c2ccc(Cl)cc2)cs1)c1ccccc1 | 16 mm | 96% | Non-toxic | 10 mm | 10 mm | 18 | 6.25 µM
5 | O=C(O)CCNc1nc(Cc2nnc(S)n2NC(=O)c2ccc(Cl)cc2)cs1 | 11 mm | 96% | Non-toxic | 15 mm | 17 mm | 22 | 6.25 µM
6 | O=C(O)CCNc1nc(Cc2nnc(SCC(=O)N/N=C/c3ccccc3)n2NC(=O)c2cccc([N+](=O)[O-])c2)cs1 | 30 mm | 96% | Non-toxic | 26 mm | 32 mm | 27 | 1.56 µM
7 | Nn1c(S)nnc1CSc1nnc(Cc2csc(NC(=O)CCl)n2)n1NC(=O)c1ccc(Cl)cc1 | 27 mm |  | Non-toxic | 22 mm | 20 mm | 20 | < 6.25 µg/mL
8 | COC(=O)CSc1nnc(Cc2csc(NC(=O)c3ccccc3)n2)n1NC(=O)c1ccc(Cl)cc1 | 22 mm |  | Non-toxic | 20 mm | 22 mm | 16 | < 6.25 µg/mL
9 | Nn1c(S)nnc1CSc1nnc(Cc2csc(NCCC(=O)O)n2)n1NC(=O)c1cccc([N+](=O)[O-])c1 | 26 mm |  | Non-toxic | 17 mm | 28 mm | 18 | < 6.25 µg/mL
10 | O=C(O)CCNc1nc(Cc2nnc(SCC(=O)NNC(=O)CCl)n2NC(=O)c2cccc([N+](=O)[O-])c2)cs1 | 24 mm |  | Non-toxic | 24 mm | 26 mm | 24 | < 6.25 µg/mL
11 | Nn1c(S)nnc1CSc1nnc(Cc2csc(NCCC(=O)O)n2)n1NC(=O)c1ccc(Cl)cc1 | 21 mm |  | Non-toxic | 19 mm | 24 mm | 23 | < 6.25 µg/mL
12 | O=C(CCl)Nc1nc(Cc2nnc(SCSc3nnc(Cc4csc(NC(=O)CCl)n4)n3NC(=O)c3cccc([N+](=O)[O-])c3)n2NC(=O)c2cccc([N+](=O)[O-])c2)cs1 | 18 mm |  | Non-toxic | 27 mm | 30 mm | 24 | < 6.25 µg/mL
13 | O=C(CCl)NNC(=O)CSc1nnc(Cc2csc(NC(=O)c3ccccc3)n2)n1NC(=O)c1cccc([N+](=O)[O-])c1 | 14 mm |  | Non-toxic | 18 mm | 11 mm | 12 | < 6.25 µg/mL
14 | CC(=O)NNC(=O)CSc1nnc(Cc2csc(NC(=O)CCl)n2)n1NC(=O)c1cccc([N+](=O)[O-])c1 | 27 mm |  | Non-toxic | 18 mm | 24 mm | 24 | < 6.25 µg/mL
15 | O=C(CSc1nnc(Cc2csc(NC(=O)CCl)n2)n1NC(=O)c1ccc(Cl)cc1)NNC(=O)c1ccccc1 | 21 mm |  | Non-toxic | 21 mm | 26 mm | 20 | < 6.25 µg/mL
16 | O=C(CCl)NNC(=O)CSc1nnc(Cc2csc(NC(=O)CCl)n2)n1NC(=O)c1cccc([N+](=O)[O-])c1 | 14 mm |  | Non-toxic | 12 mm | 16 mm | 18 | < 6.25 µg/mL
17 | Nn1c(S)nnc1CSc1nnc(Cc2csc(NC(=O)c3ccccc3)n2)n1NC(=O)c1cccc([N+](=O)[O-])c1 | 24 mm |  | Non-toxic | 20 mm | 27 mm | 19 | < 6.25 µg/mL
18 | O=C(O)CCNc1nc(Cc2nnc(SCSc3nnc(Cc4csc(NCCC(=O)O)n4)n3NC(=O)c3cccc([N+](=O)[O-])c3)n2NC(=O)c2cccc([N+](=O)[O-])c2)cs1 | 25 mm |  | Non-toxic | 21 mm | 26 mm | 18 | < 6.25 µg/mL
19 | COC(=O)CSc1nnc(Cc2csc(NC(=O)c3ccccc3)n2)n1NC(=O)c1cccc([N+](=O)[O-])c1 | 22 mm |  | Non-toxic | 24 mm | 11 mm | 24 | < 6.25 µg/mL
20 | CC(=O)Nc1nc(Cc2nnc(SCC#N)n2NC(=O)c2cccc([N+](=O)[O-])c2)cs1 | 22 mm |  | Non-toxic | 20 mm | 26 mm | 21 | < 6.25 µg/mL
21 | CC(=O)Nc1nc(Cc2nnc(SCSc3nnc(Cc4csc(NC(C)=O)n4)n3NC(=O)c3cccc([N+](=O)[O-])c3)n2NC(=O)c2cccc([N+](=O)[O-])c2)cs1 | 27 mm |  | Non-toxic | 26 mm | 32 mm | 26 | < 6.25 µg/mL
22 | O=C(CCl)Nc1nc(Cc2nnc(SCSc3nnc(Cc4csc(NC(=O)CCl)n4)n3NC(=O)c3ccc(Cl)cc3)n2NC(=O)c2ccc(Cl)cc2)cs1 | 23 mm |  | Non-toxic | 29 mm | 28 mm | 18 | < 6.25 µg/mL
23 | O=C(O)CCNc1nc(Cc2nnc(SCSc3nnc(Cc4csc(NCCC(=O)O)n4)n3NC(=O)c3ccc(Cl)cc3)n2NC(=O)c2ccc(Cl)cc2)cs1 | 21 mm |  | Non-toxic | 22 mm | 29 mm | 20 | < 6.25 µg/mL
24 | O=C(Nc1nc(Cc2nnc(SCSc3nnc(Cc4csc(NC(=O)c5ccccc5)n4)n3NC(=O)c3cccc([N+](=O)[O-])c3)n2NC(=O)c2cccc([N+](=O)[O-])c2)cs1)c1ccccc1 | 26 mm |  | Non-toxic | 24 mm | 24 mm | 19 | < 6.25 µg/mL
25 | COC(=O)CSc1nnc(Cc2csc(NC(C)=O)n2)n1NC(=O)c1ccc(Cl)cc1 | 20 mm |  | Non-toxic | 10 mm | 16 mm | 10 | < 6.25 µg/mL
